Measured values taken from ChEMBL document CHEMBL4699586, “Synthesis and biological evaluation of NQO1-activated prodrugs of podophyllotoxin as antitumor agents” (Bioorg Med Chem, 2020).
pIC50: −log10 of the molar value. Active and inactive are the calls of the source. The rule behind the calls is not given here.

How the values were obtained:
[1] = tested on: HepG2; test: Induction of apoptosis in human HepG2 cells assessed as late apoptotic cells at 50 nM incubated for 24 hrs by annexin V-FITC and propidium iodide based flow cytometry analysis (reference value: 1.56 %); format: functional
[2] = tested on: HepG2; test: Induction of apoptosis in human HepG2 cells assessed as early apoptotic cells at 50 nM incubated for 24 hrs by annexin V-FITC and propidium iodide based flow cytometry analysis (reference value: 1.84 %); format: functional
[3] = tested on: A549; test: Cytotoxicity against taxol-resistant human A549 cells assessed as reduction in cell viability incubated for 48 hrs by MTT assay; format: functional, cell-based; settings: A549, 48 h
How it was run: (§1)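 Cell lines A549, HepG2, hypoxic A549/Hyp and HepG2/Hyp, taxol-resistant A549/T, and normal LO2. Log-phase cells allowed to adhere in 96-well plates, then exposed to compound for 48 h. MTT added for 2–3 h. Formazan dissolved in DMSO and absorbance read at 570 nm; IC50 derived.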

[4] = tested on: L02; test: Cytotoxicity against NQO1-deficient human L02 cells assessed as reduction in cell viability incubated for 48 hrs by MTT assay; format: cell-based; settings: L02, 48 h; how it was run: as §1
[5] = tested on: HepG2; test: Induction of apoptosis in human HepG2 cells assessed as viable cells at 50 nM incubated for 24 hrs by annexin V-FITC and propidium iodide based flow cytometry analysis (reference value: 95.66 %); format: functional; settings: read-out: Activity
[6] = tested on: HepG2; test: Cytotoxicity against hypoxia-induced human HepG2 cells assessed as reduction in cell viability incubated for 48 hrs by MTT assay; format: functional, cell-based; settings: HepG2, 48 h; how it was run: as §1
[7] = Toxicity in BALB/c mouse xenografted with human HepG2 cells assessed as animal death at 10 mg/kg, ip administered every other day for 17 consecutive days and measured on day 17; format: organism-based; settings: in vivo, 408 h, time 17 day
How it was run: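 HepG2 s.c. xenografts in BALB/c nude mice, 6 per group. Compound given i.p. every other day for 17 days in 5% DMSO/40% PEG300/5% Tween-80/50% saline. Deaths recorded over the experimental period. Body weight monitored every 2 days.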

[8] = tested on: A549; test: Cytotoxicity against hypoxia-induced human A549 cells assessed as reduction in cell viability incubated for 48 hrs by MTT assay; format: functional, cell-based; settings: A549, 48 h; how it was run: as §1
[9] = tested on: HepG2; test: Cytotoxicity against human HepG2 cells overexpressing NQO1 assessed as reduction in cell viability incubated for 48 hrs by MTT assay; format: functional, cell-based; settings: HepG2, 48 h; how it was run: as §1
[10] = tested on: HepG2; test: Induction of apoptosis in human HepG2 cells assessed as necrotic cells at 50 nM incubated for 24 hrs by annexin V-FITC and propidium iodide based flow cytometry analysis (reference value: 0.94 %); format: functional
[11] = tested on: A549; test: Cytotoxicity against human A549 cells overexpressing NQO1 assessed as reduction in cell viability incubated for 48 hrs by MTT assay; format: functional, cell-based; settings: A549, 48 h; how it was run: as §1
[12] = Toxicity in BALB/c mouse xenografted with human HepG2 cells assessed as damage in lung at 5 to 10 mg/kg, ip administered every other day for 17 consecutive days and measured on day 17 by H&E staining based light microscopic analysis; format: organism-based; settings: in vivo, 408 h, dose 5-10 mg/kg, time 17 day
How it was run: (§2)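 Six-week-old BALB/c nude mice carrying s.c. HepG2 tumours (5×10⁶ cells in PBS) randomized at 70–100 mm³, 6 per group; i.p. dosing every other day for 17 days in 5% DMSO/40% PEG300/5% Tween 80/50% saline; day-17 organs fixed in 4% paraformaldehyde, paraffin-embedded, H&E stained, light microscopy versus control.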

[13] = Selectivity index, ratio of IC50 for NQO1-deficient human L02 cells to IC50 for human HepG2 cells overexpressing NQO1 incubated for 48 hrs by MTT assay
How it was run: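 IC50 in LO2 divided by IC50 in HepG2. Both from MTT after 48 h exposure, with absorbance read at 570 nm.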

[14] = Toxicity in BALB/c mouse xenografted with human HepG2 cells assessed as damage in spleen at 5 to 10 mg/kg, ip administered every other day for 17 consecutive days and measured on day 17 by H&E staining based light microscopic analysis; format: organism-based; settings: in vivo, 408 h, dose 5-10 mg/kg, time 17 day; how it was run: as §2
[15] = Metabolic stability in rat plasma at 10 uM incubated for 9 hrs in presence of NADPH by HPLC analysis; format: ADME, cell-free
How it was run: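 Rat plasma deproteinized by vortexing and centrifugation (10000 rpm, 5 min); supernatant incubated with 10 μM substrate plus 2% Tween 80 at 37 °C for 0–540 min; after centrifugation, supernatant analysed by HPLC (UV 292 nm); run in triplicate.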

[16] = tested on: HepG2; test: Induction of cell cycle arrest in human HepG2 cells assessed as increase in cells accumulation at G2/M phase at 50 nM incubated for 24 hrs by propidium iodide based flow cytometry analysis relative to control; format: functional
How it was run: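 HepG2 plated in 12-well plates for 24 h, treated with compound (50 nM) for 24 h. Harvested, washed twice in cold PBS, held in 70% ethanol for 3 h. RNase A treatment 1 h at ambient temperature, then PI stain. Phase distribution by flow cytometry, compared with DMSO control.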

[17] = species on record: Sus scrofa; test: Inhibition of porcine tubulin polymerization at 3 uM measured every 30 secs for 1 hr
How it was run: (§3)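 Commercial tubulin polymerization kit run per manufacturer; test agent at 3 μM with vehicle control, with or without added NQO1 depending on group; absorbance at 340 nm read every 30 s for 1 h to give polymerization/depolymerization kinetic curves.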

[18] = target: T1, NAD(P)H dehydrogenase [quinone] 1 (Homo sapiens, UniProt P15559); test: Prodrug release assessed as recombinant NQO1 (unknown origin)-mediated podophyllotoxin formation at 20 uM measured after 30 mins in presence of NADPH by HRMS analysis; format: ADME; settings: 0.5 h
How it was run: (§4)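 Recombinant NQO1 (final 10 μg/mL) added to start reaction in 10 mM PBS with 2% Tween 80, 100 μM NADPH and 20 μM prodrug. Incubated at 37 °C, stopped with cold acetonitrile and centrifuged cold. Supernatant analysed by HRMS for release fragments.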

[19] = Toxicity in BALB/c mouse xenografted with assessed as damage in heart at 5 to 10 mg/kg, ip administered every other day for 17 consecutive days and measured on day 17 by H&E staining based light microscopic analysis; format: organism-based; settings: in vivo, 408 h, dose 5-10 mg/kg, time 17 day; how it was run: as §2
[20] = species on record: Sus scrofa; test: Inhibition of porcine tubulin polymerization at 3 uM in presence of NQO1 and NADPH measured for 1 hr for every 30 sec; how it was run: as §3
[21] = Toxicity in BALB/c mouse xenografted with human HepG2 cells assessed as damage in kidney at 5 to 10 mg/kg, ip administered every other day for 17 consecutive days and measured on day 17 by H&E staining based light microscopic analysis; format: organism-based; settings: in vivo, 408 h, dose 5-10 mg/kg, time 17 day; how it was run: as §2
[22] = target: T1, NAD(P)H dehydrogenase [quinone] 1; test: Prodrug release assessed as recombinant NQO1 (unknown origin)-mediated N-(4-methylenecyclohexa-2,5-dienylidene)methanamine formation formation at 20 uM measured after 30 mins in presence of NADPH by HRMS analysis; format: ADME; settings: 0.5 h; how it was run: as §4
[23] = Toxicity in BALB/c mouse xenografted with human HepG2 cells assessed as damage in liver at 5 to 10 mg/kg, ip administered every other day for 17 consecutive days and measured on day 17 by H&E staining based light microscopic analysis; format: organism-based; settings: in vivo, 408 h, dose 5-10 mg/kg, time 17 day; how it was run: as §2
[24] = Stability of the compound in PBS buffer at 10 uM at pH 5 to 9 incubated for 9 hrs in presence of NADPH by HPLC analysis; format: physicochemical; settings: pH 5, 9 h
How it was run: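 No NQO1 present; 10 μM substrate with 100 μM NADPH in PBS containing 2% Tween 80 across pH values 5–9 at 37 °C; timed samples quenched with cold acetonitrile, centrifuged, and quantified by C18 HPLC with UV detection at 292 nm; triplicate.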

[25] = tested on: HepG2; test: Antitumor activity against human HepG2 cells xenografted in BALB/c nude mouse assessed as tumor growth suppression at 10 mg/kg, ip administered every other day for 17 consecutive days and measured on day 17 by caliper analysis relative to control; format: functional; settings: 408 h, time 17 day, read-out: TGI
How it was run: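 BALB/c nude mice, 6 weeks old, given 5×10^6 HepG2 cells s.c. in sterile PBS. Randomized at tumour 70–100 mm³, 6 per group. Dosing i.p. every other day for 17 days in 5% DMSO/40% PEG300/5% Tween-80/50% saline; vehicle arm as control. Caliper volume every 2 days as V = AB²/2. Tumours excised and weighed on day 17; growth inhibition rate calculated.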

[26] = target: Tubulin (Homo sapiens) (UniProt P68371+Q9H4B7+P0DPH7+P68366+Q13509+Q71U36+P04350+Q3ZCM7+P07437+P68363+Q9BQE3+Q6PEY2+Q13885+Q9BVA1+Q9BUF5); test: Inhibition of microtubule assembly in human HepG2 cells at 50 nM incubated for 48 hrs by immunofluorescence microscopic analysis; format: cell-based
How it was run: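 HepG2 seeded 12 h at 37 °C, 5% CO₂, then exposed 48 h alongside DMSO vehicle; methanol-fixed, permeabilized in 0.5% Triton X-100/PBS, α-tubulin primary antibody overnight at 4 °C, fluorescent secondary 1 h, DAPI nuclear counterstain; fluorescence microscopy imaging of microtubule networks.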

[27] = Toxicity in BALB/c mouse xenografted with human HepG2 cells assessed as body weight reduction at 10 mg/kg, ip administered every other day for 17 consecutive days and measured on day 17; format: organism-based; settings: in vivo, 408 h, time 17 day
How it was run: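 HepG2 xenografts in 6-week BALB/c nude mice (s.c., 5×10⁶ cells), grouped at 70–100 mm³, n=6; i.p. dosing every other day for 17 days in 5% DMSO/40% PEG300/5% Tween 80/50% saline vehicle; body weight recorded every 2 days.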

[28] = target: T1, NAD(P)H dehydrogenase [quinone] 1; test: Prodrug release assessed as recombinant NQO1 (unknown origin)-mediated 6-hydroxy-4,4,5,7-tetramethylchroman-2-one formation formation at 20 uM measured after 30 mins in presence of NADPH by HRMS analysis; format: ADME; settings: 0.5 h; how it was run: as §4
[29] = Metabolic stability in human liver S9 fraction at 10 uM incubated for 9 hrs in presence of NADPH by HPLC analysis; format: ADME, subcellular; settings: s9, 9 h
How it was run: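 Pooled human liver S9 fraction (0.5 mg) in 10 mM PBS pH 7.4 with 2% Tween 80, substrate 10 μM, 37 °C; started with 100 μM NADPH, quenched with cold acetonitrile at 0–540 min; centrifuged supernatant analysed by HPLC, UV 292 nm; triplicate.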

T1 sequence (P15559 whole entry, the tested form may be a part): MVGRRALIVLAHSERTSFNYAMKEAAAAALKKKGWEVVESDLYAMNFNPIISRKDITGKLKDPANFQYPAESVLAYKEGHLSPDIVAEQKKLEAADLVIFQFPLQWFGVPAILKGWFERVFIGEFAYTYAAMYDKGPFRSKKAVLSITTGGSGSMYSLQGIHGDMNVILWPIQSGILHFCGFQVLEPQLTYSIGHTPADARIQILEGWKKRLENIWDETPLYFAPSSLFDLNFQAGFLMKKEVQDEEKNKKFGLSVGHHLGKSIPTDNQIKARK

Structure (SMILES)	Activity [1]	Activity [2]	pIC50 [3]	pIC50 [4]	viability at 0.05 µM [5]	pIC50 [6]	pIC50 [8]	pIC50 [9]	Activity [10]	pIC50 [11]	other results
COc1cc([C@@H]2c3cc4c(cc3[C@H](O)[C@H]3COC(=O)[C@H]23)OCO4)cc(OC)c1OC [PODOFILOX]	6.08%	2.88%	6.47	7.07	83.7%	6.68	6.54	7.08	7.38%	6.98	Activity [7]: Toxic
COc1cc([C@@H]2c3cc4c(cc3[C@@H](OC(=O)OCc3ccc(NC(=O)CC(C)(C)C5=C(C)C(=O)C(C)=C(C)C5=O)cc3)[C@H]3COC(=O)[C@H]23)OCO4)cc(OC)c1OC	–	–	6.24	6.34	–	6.37	6.22	6.58	–	6.56	–
COc1cc([C@@H]2c3cc4c(cc3[C@@H](OC(=O)CC(C)(C)C3=C(C)C(=O)C(C)=C(C)C3=O)[C@H]3COC(=O)[C@H]23)OCO4)cc(OC)c1OC	–	–	6.52	6.64	–	6.71	6.50	6.97	–	6.80	–
COc1cc([C@@H]2c3cc4c(cc3[C@@H](OC(=O)OCc3ccc(N(C)C(=O)CC(C)(C)C5=C(C)C(=O)C(C)=C(C)C5=O)cc3)[C@H]3COC(=O)[C@H]23)OCO4)cc(OC)c1OC	15.76%	1.74%	6.71	6.51	63.5%	6.95	6.73	7.08	18.99%	7.00	Activity [12]: Non-Toxic; Ratio IC50 [13]: 3.72; Activity [14]: Non-Toxic; Stabilty [15]: Stable; Activity [16]: 27.3%; inhibition [17]: inactive; Drug metabolism [18]: Metabolite_Detected; Activity [19]: Non-Toxic; inhibition [20]: Active; Activity [21]: Non-Toxic; Drug metabolism [22]: Metabolite_Detected; Activity [23]: Non-Toxic; Stabilty [24]: Stable; inhibition in vivo at 10 mg/kg [25]: 64%; inhibition [26]: Active; Activity [27]: Non-Toxic; Drug metabolism [28]: Metabolite_Detected; Stabilty [29]: Stable
